Experimental data taken from publication PMC9073653 (RSC Advances, 2019).

How the values were obtained:
[1] = system: human fibroblasts (HAF); experiment: SRB cytotoxicity assay, human fibroblasts HAF; assay type: cell-based; conditions: Fibroblast, 96 h, read-out: IC50 HAF
[2] = system: LNCaP cells; experiment: SRB antiproliferative assay, LNCaP; assay type: cell-based; conditions: Homo sapiens, read-out: IC50 LNCaP
Method in brief: (§1)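 AR-positive human prostate cancer line, tested in vitro for antiproliferative activity by sulforhodamine B (SRB) staining, with IC50 as the read-out.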

[3] = system: 22RV1 cells; experiment: SRB antiproliferative assay, 22RV1; assay type: cell-based; conditions: Homo sapiens, 22Rv1, read-out: IC50 22RV1
Method in brief: as §1

[4] = system: DU145, PC3 and PC3M cell lines; experiment: SRB antiproliferative assay, CRPC cell lines together; assay type: cell-based, human; conditions: across DU145, PC3 and PC3M
[5] = system: DU145 cells; experiment: Cell cycle analysis by PI staining and flow cytometry; assay type: cell-based, human; conditions: 10 μM, 24 h, control 9.66%
[6] = system: PARP and CL.PARP in DU145 cells; experiment: Western blot of PARP and cleaved PARP; assay type: cell-based, human
[7] = system: DU145 cells; experiment: Transwell migration assay; assay type: cell-based, human; conditions: 10 μM, 24 h
[8] = system: DU145 cells; experiment: Wound healing migration assay; assay type: cell-based, human; conditions: 10 μM, 24 h
[9] = system: DU145 cells; experiment: SRB antiproliferative assay, DU145; assay type: cell-based, human; conditions: in DU145 cells
[10] = system: PC3 cells; experiment: SRB antiproliferative assay, PC3; assay type: cell-based, human; conditions: in PC3 cells

| Compound | IC50 [1] | other results |
| --- | --- | --- |
| C#CCNC(=O)C[C@H]1Oc2ccccc2C(=O)[C@]1(C)[N+](=O)[O-] [Compound 14] | > 100 µM | – |
| CC12CC3CC(C)(C1)CC(NC(=O)C[C@H]1Oc4ccccc4C(=O)[C@]1(C)[N+](=O)[O-])(C3)C2 [Compound 32] | > 100 µM | – |
| C#CCOC(=O)C[C@H]1Oc2ccccc2C(=O)[C@]1(C)[N+](=O)[O-] [Compound 6] | > 100 µM | – |
| CCNC(=O)C[C@H]1Oc2ccccc2C(=O)[C@]1(C)[N+](=O)[O-] [Compound 13] | > 100 µM | – |
| COc1ccc2c(c1)C(=O)[C@](C)([N+](=O)[O-])[C@@H](CC(=O)NC13CC4CC(CC(C4)C1)C3)O2 [Compound 40] | > 100 µM | – |
| CCCCCCCCNC(=O)C[C@H]1Oc2ccccc2C(=O)[C@]1(C)[N+](=O)[O-] [Compound 17] | > 100 µM | – |
| C[C@]1([N+](=O)[O-])C(=O)c2ccccc2O[C@@H]1CC(=O)NC1CCCCC1 [Compound 18] | > 100 µM | – |
| CCCCNC(=O)C[C@H]1Oc2ccccc2C(=O)[C@]1(C)[N+](=O)[O-] [Compound 15] | > 100 µM | – |
| CNC(=O)C[C@H]1Oc2ccccc2C(=O)[C@]1(C)[N+](=O)[O-] [Compound 12] | > 100 µM | – |
| C[C@]1([N+](=O)[O-])C(=O)c2ccccc2O[C@@H]1CC(=O)OCc1ccccc1 [Compound 10] | > 100 µM | – |
| C[C@]1([N+](=O)[O-])C(=O)c2cc(Cl)ccc2O[C@@H]1CC(=O)NC12CC3CC(CC(C3)C1)C2 [Compound 37] | > 100 µM | – |
| CN(C)C(=O)C[C@H]1Oc2ccccc2C(=O)[C@]1(C)[N+](=O)[O-] [Compound 28] | > 100 µM | – |
| C[C@]1([N+](=O)[O-])C(=O)c2cc(F)ccc2O[C@@H]1CC(=O)NC12CC3CC(CC(C3)C1)C2 [Compound 36] | > 100 µM | IC50 [2]: 4.4 µM; IC50 [3]: 7.43 µM; times more potent than the positive compound cisplatin [4]: 2.3–19.4 times; percentage of G2/M phase cells [5]: 0%; expression of PARP and CL.PARP [6]: promote the PARP to CL. PARP; migration rate in comparison with control [7]: 23.94%; cell migration ability, wound healing [8]: notably inhibited |
| CC[C@]1([N+](=O)[O-])C(=O)c2ccccc2O[C@@H]1CC(=O)NC1CCCCC1 [Compound 34] | > 100 µM | – |
| C[C@]1([N+](=O)[O-])C(=O)c2ccccc2O[C@@H]1CC(=O)NCC1CCCCC1 [Compound 31] | > 100 µM | – |
| C[C@]1([N+](=O)[O-])C(=O)c2cc(Br)ccc2O[C@@H]1CC(=O)NC12CC3CC(CC(C3)C1)C2 [Compound 38] | 3.67 ± 0.56 µM | – |
| C[C@]1([N+](=O)[O-])C(=O)c2c(F)cccc2O[C@@H]1CC(=O)NC12CC3CC(CC(C3)C1)C2 [Compound 41] | > 100 µM | – |

| Compound | IC50 [1] | other results |
| --- | --- | --- |
| C[C@]1([N+](=O)[O-])C(=O)c2cc(C(F)(F)F)ccc2O[C@@H]1CC(=O)NC12CC3CC(CC(C3)C1)C2 [Compound 35] | > 100 µM | – |
| C[C@]1([N+](=O)[O-])C(=O)c2ccc(F)cc2O[C@@H]1CC(=O)NC12CC3CC(CC(C3)C1)C2 [Compound 42] | > 100 µM | – |
| C[C@]1([N+](=O)[O-])C(=O)c2ccccc2O[C@@H]1CC(=O)Nc1ncccn1 [Compound 23] | > 100 µM | – |
| C[C@]1([N+](=O)[O-])C(=O)c2ccccc2O[C@@H]1CC(=O)Nc1nccs1 [Compound 22] | > 100 µM | – |
| C[C@]1([N+](=O)[O-])C(=O)c2ccccc2O[C@@H]1CC(=O)NNc1nc2ccccc2s1 [Compound 26] | > 100 µM | – |
| C[C@]1([N+](=O)[O-])C(=O)c2ccccc2O[C@@H]1CC(N)=O [Compound 11] | > 100 µM | – |
| CC(C)(C)NC(=O)C[C@H]1Oc2ccccc2C(=O)[C@]1(C)[N+](=O)[O-] [Compound 16] | > 100 µM | – |
| CC(=O)O[C@@]12CO[C@@H]1C[C@H](O)[C@@]1(C)C(=O)[C@H](O)C3=C(C)[C@@H](OC(=O)[C@H](O)[C@@H](NC(=O)OC(C)(C)C)c4ccccc4)C[C@@](O)([C@@H](OC(=O)c4ccccc4)[C@H]21)C3(C)C [Docetaxel, reference compound] | 0.157 ± 0.031 µM | – |
| CN(C(=O)C[C@H]1Oc2ccccc2C(=O)[C@]1(C)[N+](=O)[O-])C1CCCCC1 [Compound 27] | > 100 µM | – |
| CC[C@]1([N+](=O)[O-])C(=O)c2ccccc2O[C@@H]1CC(=O)NC12CC3CC(CC(C3)C1)C2 [Compound 33] | > 100 µM | – |
| C[C@]1([N+](=O)[O-])C(=O)c2ccccc2O[C@@H]1CC(=O)NCc1ccccc1 [Compound 21] | > 100 µM | – |
| C[C@]1([N+](=O)[O-])C(=O)c2cccc(F)c2O[C@@H]1CC(=O)NC12CC3CC(CC(C3)C1)C2 [Compound 43] | > 100 µM | – |
| C[C@]1(N)C(=O)c2cc(F)ccc2O[C@@H]1CC(=O)NC12CC3CC(CC(C3)C1)C2 [Compound 44] | > 100 µM | – |
| C[C@]1([N+](=O)[O-])C(=O)c2ccccc2O[C@@H]1CC(=O)Nc1ccccc1 [Compound 20] | > 100 µM | – |
| C[C@]1([N+](=O)[O-])C(=O)c2ccccc2O[C@@H]1CC(=O)NC12CC3CC(CC(C3)C1)C2 [Compound 19] | > 100 µM | more potent antiproliferative activity than cisplatin [9]: 1.6 fold; more potent antiproliferative activity than cisplatin [10]: 5.9 fold |
| C[C@]1([N+](=O)[O-])C(=O)c2ccccc2O[C@@H]1CC(=O)NC1CCCC1 [Compound 29] | > 100 µM | – |
| C[C@]1([N+](=O)[O-])C(=O)c2ccccc2O[C@@H]1CC(=O)Nc1ccc2[nH]ccc2c1 [Compound 24] | > 100 µM | – |
